Results as given in ChEMBL document CHEMBL4825692, “Benzofuranyl-2-imidazoles as imidazoline I2 receptor ligands for Alzheimer's disease” (Eur J Med Chem, 2021).
Activity calls are given as the source filed them. The rule behind the calls is not given here.

What was measured:
[1] = Acute toxicity in albino mouse assessed as effect on body weight at 100 mg/kg, ip; format: organism-based; conditions: in vivo
Rattus norvegicus = species on record: Rattus norvegicus; assay: Displacement of [3H]idazoxan from imidazoline I2 receptor in rat brain cerebral cortex membrane assessed as occupancy at high affinity site measured after 30 mins by liquid scintillation counting spectrometry
Mus musculus [2] = species on record: Mus musculus; assay: Displacement of [3H]2-BFI from imidazoline I2 receptor in Swiss mouse brain cerebral cortex membrane assessed as occupancy at high affinity site measured after 45 mins by liquid scintillation counting spectrometry
HL-60 = assay: Cytotoxicity against human HL-60 cells at 100 uM by real time IncuCyte proliferation assay; format: cell-based; conditions: hl-60, 100 µM
How it was run: (§1)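 Adherent lines (LN-229, Capan-1, HCT-116, NCI-H460) seeded at 500–1500 cells/well and treated after overnight attachment. Suspension lines (HL-60, K-562, Z-138, DND-41) seeded at 2500–5500 cells/well directly with compound. Highest concentration 100 μM; proliferation tracked by real-time IncuCyte imaging over 72 h at 37 °C.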

Mus musculus [3] = assay: Antialzheimer activity in 5xFAD transgenic Alzheimer disease mouse model assessed as decrease in heme oxygenase 1 expression at 1 mg/kg/day by Western blot analysis
[4] = Displacement of [3H]2-BFI from imidazoline I2 receptor low affinity site in Swiss mouse brain cerebral cortex membrane measured after 45 mins by liquid scintillation counting spectrometry
[5] = Cytotoxicity against human DND41 cells at 100 uM by real time IncuCyte proliferation assay; format: cell-based; conditions: dnd41, 100 µM; how it was run: as §1
[6] = Solubility of compound at pH 1.13; format: physicochemical; conditions: buffer
How it was run: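 Solubility was measured at pH 1.13, 4.61 and 6.97, simulating gastric and intestinal fluids, and classed by European Pharmacopoeia terms.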

[7] = Cmax in CD-1 mouse at 10 mg/kg, po measured after 24 hrs by HPLC/UV-VS analysis; format: ADME, organism-based; set-up: route oral, dose 10 mg/kg, time 24 hrs; conditions: in vivo
How it was run: (§2)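 Male CD1 mice; plasma concentration of drug at 15 min to 24 h after a single oral 10 mg/kg dose, measured by HPLC with UV at 290 nm (calibration 0,025-5 μg/mL, peak area ratio). Non-compartmental analysis of mean concentration–time curves: AUC by trapezoidal rule, Cmax read directly from the mean curve.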

NCI-H460 = assay: Cytotoxicity against human NCI-H460 cells at 100 uM by real time IncuCyte proliferation assay; format: cell-based; conditions: nci-h460, 100 µM; how it was run: as §1
K562 = assay: Cytotoxicity against human K562 cells at 100 uM by real time IncuCyte proliferation assay; format: cell-based; conditions: k562, 100 µM; how it was run: as §1
[8] = Displacement of [3H]clonidine from imidazoline I1 receptor low affinity site in human hypothalamic membranes measured after 30 mins by liquid scintillation counting spectrometry; format: cell membranes, Hypothalamus, Membrane
[9] = Displacement of [3H]2-BFI from imidazoline I2 receptor in post-mortem human brain frontal cortex membrane one site model measured after 45 mins by liquid scintillation counting spectrometry
Mus musculus [10] = assay: Antialzheimer activity in 5xFAD transgenic Alzheimer disease mouse model assessed as decrease in iNOS expression at 1 mg/kg/day by Western blot analysis
Cytochrome P450 2C9 = Cytochrome P450 2C9 (Homo sapiens, UniProt P11712); assay: Inhibition of CYP2C9 (unknown origin) at 10 uM; format: ADME
Chain of Cytochrome P450 2C9 (P11712 whole entry): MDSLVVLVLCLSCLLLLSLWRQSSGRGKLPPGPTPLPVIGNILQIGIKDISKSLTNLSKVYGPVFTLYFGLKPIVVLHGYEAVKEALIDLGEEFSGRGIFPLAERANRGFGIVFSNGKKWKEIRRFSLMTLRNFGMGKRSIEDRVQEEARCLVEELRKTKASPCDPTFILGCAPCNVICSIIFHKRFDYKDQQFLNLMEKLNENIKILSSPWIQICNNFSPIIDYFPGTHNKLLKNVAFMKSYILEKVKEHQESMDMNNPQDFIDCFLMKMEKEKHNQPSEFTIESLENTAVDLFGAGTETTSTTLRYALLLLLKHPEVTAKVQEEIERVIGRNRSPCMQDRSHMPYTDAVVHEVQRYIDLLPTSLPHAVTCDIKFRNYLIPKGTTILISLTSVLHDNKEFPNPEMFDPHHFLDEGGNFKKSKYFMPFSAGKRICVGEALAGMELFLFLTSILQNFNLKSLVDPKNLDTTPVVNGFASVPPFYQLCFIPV
How it was run: (§3)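 Recombinant human CYP1A2, CYP2C9, CYP2C19, CYP2D6 and CYP3A4 (7-BFC or DBF as probe) were tested with probe substances and fluorescent detection, with test compound at 10 μM.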

Mus musculus [11] = assay: Antialzheimer activity in 5xFAD transgenic Alzheimer disease mouse model assessed as decrease in aldehyde dehydrogenase 2 expression at 1 mg/kg/day by Western blot analysis
[12] = Solubility of the compound in 99 % PBS buffer solution; format: physicochemical
[13] = Solubility of the compound in 1% DMSO solution; format: physicochemical
[14] = Displacement of [3H]2-BFI from imidazoline I2 receptor high affinity site in Swiss mouse brain cerebral cortex membrane measured after 45 mins by liquid scintillation counting spectrometry
Homo sapiens = species on record: Homo sapiens; assay: Selectivity index, ratio of pKi for displacement of [3H]2-BFI from imidazoline I2 receptor in post-mortem human brain frontal cortex membrane to pKi for displacement of [3H]-RX821002 from adrenergic alpha 2 receptor in post-mortem human brain frontal cortex membrane; format: cell membranes
Cytochrome P450 3A4 = Cytochrome P450 3A4 (Homo sapiens, UniProt P08684); assay: Inhibition of CYP3A4 (unknown origin) using as 7-BFC as substrate at 10 uM; format: ADME; how it was run: as §3
Chain of Cytochrome P450 3A4 (P08684 whole entry): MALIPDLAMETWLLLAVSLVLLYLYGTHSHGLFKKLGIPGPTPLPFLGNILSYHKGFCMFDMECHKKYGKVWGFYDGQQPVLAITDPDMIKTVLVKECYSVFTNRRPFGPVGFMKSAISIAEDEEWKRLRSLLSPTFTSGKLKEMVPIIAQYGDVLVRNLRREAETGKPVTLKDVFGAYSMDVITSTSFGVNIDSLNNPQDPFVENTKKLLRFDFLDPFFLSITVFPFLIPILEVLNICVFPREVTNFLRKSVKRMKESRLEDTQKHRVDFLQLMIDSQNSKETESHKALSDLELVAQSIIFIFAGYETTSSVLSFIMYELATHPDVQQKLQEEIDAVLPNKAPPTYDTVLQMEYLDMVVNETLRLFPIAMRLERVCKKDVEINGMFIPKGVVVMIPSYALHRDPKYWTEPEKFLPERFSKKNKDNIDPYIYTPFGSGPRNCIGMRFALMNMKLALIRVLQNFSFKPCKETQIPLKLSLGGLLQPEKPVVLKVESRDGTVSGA

LN-229 = assay: Cytotoxicity against human LN-229 cells at 100 uM by real time IncuCyte proliferation assay; format: cell-based; conditions: ln-229, 100 µM; how it was run: as §1
[15] = Microsomal stability in mouse liver microsomes assessed as parent compound remaining after 60 mins; format: ADME, Microsome; conditions: read-out: Stabilty
How it was run: (§4)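 Human and mouse microsomes, incubation for 60 min, with percentage of parent compound remaining reported.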

Z-138 = assay: Cytotoxicity against human Z138 cells at 100 uM by real time IncuCyte proliferation assay; format: cell-based; conditions: z-138, 100 µM; how it was run: as §1
[16] = Microsomal stability in human liver microsomes assessed as parent compound remaining after 60 mins; format: ADME, Microsome; conditions: read-out: Stabilty; how it was run: as §4
[17] = Terminal half life in CD-1 mouse at 10 mg/kg, po measured after 24 hrs by HPLC/UV-VS analysis; format: ADME, organism-based; conditions: in vivo, read-out: beta t1/2 (converted)
How it was run: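 Male CD1 mice (40–50 g, n = 3–4 per group) received a single 10 mg/kg dose. Plasma was taken at 15, 30, 45 and 60 min and 2, 3, 4, 5, 8 and 24 h. Drug was measured by HPLC-UV at 290 nm against a calibration of 0,025-5 μg/mL. Non-compartmental analysis used the mean curve: t1/2β = ln2/β from least-squares terminal slope; Tmax read directly.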

Mus musculus [18] = assay: Antialzheimer activity in 5xFAD transgenic Alzheimer disease mouse model assessed as increase in SOD1 expression at 1 mg/kg/day by Western blot analysis
Mus musculus [19] = assay: Neuroprotection in naive mouse assessed as reduction in hippocampal FADD protein level at 50 mg/kg, ip by Western blot analysis relative to control; format: functional; set-up: scale not given: the % may be the effect or the level left
How it was run: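 Adult naive CD-1 mice received one i.p. dose (n = 7) or saline vehicle (2 ml/kg, n = 6) and were killed 1 h later. Hippocampal protein (40 µg) was run on 10% SDS-PAGE, blotted to nitrocellulose and probed with anti-FADD, then ECL. Band IOD densitometry was expressed as % of same-gel vehicle controls, averaged over 2–4 gels per sample.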

[20] = AUC (0 to t) in CD-1 mouse at 10 mg/kg, po measured after 24 hrs by HPLC/UV-VS analysis; format: ADME, organism-based; set-up: route oral, time 24 hrs, dose 10 mg/kg; conditions: in vivo; how it was run: as §2
Mus musculus [21] = assay: Antialzheimer activity in 5xFAD transgenic Alzheimer disease mouse model assessed as increase in GPX1 expression at 1 mg/kg/day by Western blot analysis

Cl.c1ccc2oc(-c3ncc[nH]3)cc2c1
Activity [1]: Non-Toxic | Activity (Rattus norvegicus): 79% | Activity (Mus musculus [2]): 41% | Activity (HL-60): Non-Toxic | Activity (Mus musculus [3]): Active | pKi [4]: 6 | Activity [5]: Non-Toxic | solubility [6]: Soluble | Cmax [7]: 600 ng/mL | Activity (NCI-H460): Non-Toxic | Activity (K562): Non-Toxic | Ki [8]: 250 µM | pKi [9]: 6.67 | Activity (Mus musculus [10]): Active | inhibition (INH) (Cytochrome P450 2C9): Not Active | Activity (Mus musculus [11]): Active | solubility [12]: 52.5 µM | solubility [13]: 52.5 µM | pKi [14]: 9.92 | Selectivity Index (Homo sapiens): 3090 | inhibition (INH) (Cytochrome P450 3A4): Not Active | Activity (LN-229): Non-Toxic | remaining at 1 h [15]: 36% | Activity (Z-138): Non-Toxic | remaining at 1 h [16]: 58% | half-life [17]: 6.7 h | Activity (Mus musculus [18]): Active | Activity (Mus musculus [19]): 34% | AUC(0-t) at 24 h [20]: 2700 ng·h/mL | Activity (Mus musculus [21]): Active
